Screening data: PubChem BioAssay, Johns Hopkins Ion Channel Center
Most compounds without a hit are left out; they make up all but 3.1% or so of the library.
KCNQ1 act: potentiators or activators of human KCNQ1 potassium channel | CHO-K1 KCNQ1, thallium flux FluxOR fluorescence; active compounds read high | AID 2648 | B-score at 10 µM | P51787 | hit rate 0.35% among 310,000;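 active means fluorescence ratio B-score, a plate-corrected score, at least three library SD, with initial intensity B-score within 5 SD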
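Assay system: CHO-K1 cells stably expressing KCNQ1. Medium: assay buffer for compound exposure, DMSO matched across wells. Timing: 37 °C overnight plating, 90-min dark dye load, 20-min compound pretreatment. Signal: kinetic FluxOR fluorescence, 10 s baseline plus 110 s post-stimulus.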
KCNQ1 block: inhibitors of human KCNQ1 potassium channel; B-score at 10 µM; P51787; hit rate 1.3% among 310,000; CHO-K1 KCNQ1, FluxOR thallium flux fluorescence; active compounds read high;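 active means compounds whose thallium flux B-score, printed positive for inhibition, exceeds three library SD while starting fluorescence stays within three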;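 further: channel opened by potassium depolarization with thallium stimulus after 20 min compound exposure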
KCNK3 block: human KCNK3 channel inhibition, primary screen | O14649 | CHO-KCNK3 thallium flux, FluxOR fluorescence; active compounds read low | hit rate 0.84% among 340,000 | AID 602410 | B-score at 10 µM;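 active means B-score under library mean minus 4 SD, starting fluorescence ratio at most library mean plus 5 SD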;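 further: more negative B-score means stronger inhibition of thallium flux through KCNK3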
Target sequence (O14649 whole entry, looked up): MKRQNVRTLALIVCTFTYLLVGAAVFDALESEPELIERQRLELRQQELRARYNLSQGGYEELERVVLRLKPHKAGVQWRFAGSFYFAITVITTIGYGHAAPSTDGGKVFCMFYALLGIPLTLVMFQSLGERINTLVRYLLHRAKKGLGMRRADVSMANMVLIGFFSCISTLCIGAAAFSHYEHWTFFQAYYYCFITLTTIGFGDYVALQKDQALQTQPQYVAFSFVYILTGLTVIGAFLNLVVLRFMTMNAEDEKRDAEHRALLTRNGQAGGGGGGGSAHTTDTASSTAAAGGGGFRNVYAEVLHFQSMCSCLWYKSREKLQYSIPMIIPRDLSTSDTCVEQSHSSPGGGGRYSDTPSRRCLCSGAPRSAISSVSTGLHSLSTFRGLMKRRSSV
hERG rescue: compounds protecting human hERG from proarrhythmic drug block; CHO-hERG, FluxOR thallium flux, dofetilide IC70 present; hit rate 0.51% among 310,000; activation (rescue from dofetilide block), less the hit threshold, % at 10 µM; Q12809; AID 1511;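 active means activation above the mean of controls blocked by dofetilide plus 5 SD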;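 further: thallium influx through hERG after potassium depolarization seen as dye fluorescence rise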
KCNK9 inh: blocks the human KCNK9 two-pore domain potassium channel; hit rate 1.2% among 310,000; HEK293 KCNK9, FluxOR thallium flux fluorescence; active compounds read low; B-score at 10 µM;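 active means ratio B-score over 3 SD below the library mean, with starting fluorescence within 5 SD of its mean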;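 further: negative B-score means less thallium flux so channel inhibition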
KCNK3 confirm: human KCNK3 channel inhibition, confirmation assay; AID 651638; ratio percent of control, % at 10 µM; shares compounds with KCNK3 block; CHO-KCNK3 thallium flux, FluxOR fluorescence; 0% buffer, 100% carvedilol maximal block; hit rate 99% among 2,400;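 active means ratio percent of control, averaged over triplicates, above buffer control mean plus 5 SD, cut at about 64% in these data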;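 further: ratio is the fluorescence rise from min to max over baseline after thallium stimulus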
KCNK3 noninduced: counter-screen for KCNK3 inhibitors: effect in non-induced cells; shares compounds with KCNK3 block; non-induced KCNK3 parental cells, FluxOR thallium flux; active compounds read low; thallium flux ratio (lower = more inhibition) at 10 µM; hit rate 40% among 2,400;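 active means thallium flux ratio, averaged over three wells, more than 5 SD below the buffer control mean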;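 further: host cells are CHO cells without KCNK3 induction; ratio is peak minus trough fluorescence over baseline then normalized to buffer controls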
* = called active by the depositor; i = inactive; · = no result shown.

SMILES | KCNQ1 act | KCNQ1 block | KCNK3 block | hERG rescue | KCNK9 inh | KCNK3 confirm | KCNK3 noninduced
COc1cc(NC(=O)CN2C(=O)C(C)N(c3ccc(C)cc3)C2=O)cc(OC)c1 (stereo not drawn) | i | i | i | -19.9 | i | · | ·
CCNC(=O)NC(=O)CSc1ccc(S(=O)(=O)N2CCCCC2)cn1 | · | · | i | · | · | · | ·
CN(c1ccccc1)S(=O)(=O)c1cccc(NC(=O)c2ccc3ncsc3c2)c1 | i | i | -9.48* | -13.5 | -7.14* | 130.0* | 0.135*
CCc1ncc(CN2CCCC(C(=O)Nc3cccc(-c4cccc(C)c4)c3)C2)cn1 (stereo not drawn) | i | i | -10.9* | -13.1 | i | 114.7* | 0.152*
O=C(COC(=O)C(c1ccccc1)c1ccccc1)NCc1ccco1 | i | i | i | -12.3 | i | · | ·
COC(=O)c1c(S(=O)(=O)NCc2ccccc2)sc(C(=O)O)c1C | i | i | -10.8* | -10.0 | i | 120.7* | 0.158*
COc1cc(/C=C(\C#N)c2nc3ccccc3n2C)cc(OC)c1O | i | 7* | -9.37* | -17.5 | i | 117.7* | 0.149*
O=C(O)Cn1cc(CN2CCOCC2)c2ccccc21 | i | i | i | 3.5 | i | · | ·
COc1cc2c(cc1N)-c1ccc(N)cc1C2 | · | · | i | · | · | · | ·
COc1ccc(OC)c(-c2cc(C(=O)N/N=C/c3ccc(F)cc3)c3ccccc3n2)c1 | i | i | i | -15.8 | i | · | ·
CCC(=O)N1CCc2cc(S(=O)(=O)N3CCCCCC3)ccc21 | i | i | i | -4.6 | i | · | ·
CCOc1ccc(CCNC(=O)COC(=O)COc2cc(C)cc(C)c2)cc1OCC | i | i | i | -15.7 | i | · | ·
O=C1CCC(C(=O)N2CCCC(N3CCN(c4cccc(C(F)(F)F)c4)CC3)C2)=NN1 (stereo not drawn) | i | i | i | -3.6 | i | · | ·
Cc1cccc(N2C(=O)CC(N3CCC(c4nc5ccccc5[nH]4)CC3)C2=O)c1 (stereo not drawn) | i | i | i | -11.8 | i | · | ·
CC1CCN(S(=O)(=O)c2ccc3nc(N4CCN(c5ccccc5)CC4)ccc3c2)CC1 | i | i | · | -1.8 | i | · | ·
CCOc1ccc(NC(=O)CN(C)C(=O)C(C)Oc2ccc(Cl)cc2)cc1OCC (stereo not drawn) | · | · | i | · | · | · | ·
Nc1ccccc1CNc1nc(NCCO)nc2c1ncn2CCN1CCOCC1 | i | i | i | -3.9 | i | · | ·
COc1ccccc1N1CCN(C(=O)c2ccc3c(=O)n(Cc4ccc5c(c4)OCO5)c(=O)[nH]c3c2)CC1 | i | i | i | -9.9 | i | · | ·
COc1ccc(OC)c(NC(=O)CN2C(=O)COc3ccc(S(=O)(=O)N4CCCC4)cc32)c1 | i | i | -10* | -5.5 | i | 95.7* | i
C=CCN(C(=O)Nc1ccc(OC)cc1)c1nnc(-c2ccncc2)s1 | i | i | -9.47* | -5.5 | i | 94.3* | i
COc1cc(C(C)=O)ccc1OCC(=O)Nc1ccccc1N1CCCCC1 | i | i | i | -4.7 | i | · | ·
O=C(Nc1ccccc1N1CCOCC1)c1cccc(Oc2ccccc2)c1 | i | i | -9.59* | -6.7 | i | 96.3* | i
COc1ccc(S(=O)(=O)N(C)C)cc1NCC(=O)Nc1ccc(F)cc1F | i | i | i | -5.8 | i | · | ·
CC1(C)CC(=O)C=C(Nc2ccc(Cl)c(Br)c2)C1 | i | i | -10.4* | -4.4 | i | 114.0* | 0.148*
COC(=O)C1C2CCCCC1C(=O)O2 (stereo not drawn) | · | · | i | · | · | · | ·
SMILES | KCNQ1 act | KCNQ1 block | KCNK3 block | hERG rescue | KCNK9 inh | KCNK3 confirm | KCNK3 noninduced
O=C(Nc1ccc(CN2CCOCC2)cc1)c1ccc(-c2ccc(Cl)cc2Cl)o1 | i | i | -9.66* | -15.1 | i | 103.0* | i
Cc1cc(C)c(S(=O)(=O)N2CCN(C(=O)c3ccccc3OCc3c(C)noc3C)CC2)c(C)c1 | · | · | i | · | · | · | ·
COc1cccc(NC(=O)CN2C(=O)COc3ccc(Cl)cc32)c1 | i | i | -9.82* | -7.4 | i | 100.7* | i
S=C(NCc1ccc(Cl)cc1)Nc1ccccc1 | i | i | i | -7.0 | i | · | ·
COC(=O)c1ccccc1NC(=O)N1CCN(c2ccc(F)cc2)CC1 | i | i | -10.7* | -20.2 | i | 112.0* | i
CC(C)c1ccccc1-n1c(SCC(=O)c2ccc3c(c2)NC(=O)CO3)nc2ccccc2c1=O | i | 6* | -10.6* | -21.6 | -7.4* | 115.0* | 0.149*
Cc1ccc(N2C(=O)c3ccccc3C2Nc2ccc(S(=O)(=O)N3CCOCC3)cc2)nc1 (stereo not drawn) | i | i | i | -10.0 | i | · | ·
CN(C)c1cccc(C(=O)OCc2cc(=O)oc3cc(O)ccc23)c1 | i | i | -8.98* | -15.8 | i | 113.3* | i
COc1cc(NC(=O)c2c(-c3ccccc3Cl)noc2C)c2ncccc2c1 | i | i | i | -11.6 | i | · | ·
O=C(Nc1ccc(N2CCN(C(=O)c3ccc(Cl)cc3)CC2)cc1)c1cc2ccccc2o1 | i | i | i | -11.8 | i | · | ·
CCC(C)NC(=O)Nc1ccc(F)c(Cl)c1 (stereo not drawn) | i | i | -9.96* | -9.8 | i | 91.7* | 0.158*
CCOC(=O)c1cc(C#N)c(N2CCN(c3ccccn3)CC2)nc1-c1ccccc1 | i | i | -9.41* | -3.6 | i | 98.7* | i
Cc1[nH]n(-c2ccccc2)c(=O)c1C(C[N+](=O)[O-])c1ccc(Br)cc1 (stereo not drawn) | i | i | i | -11.1 | i | · | ·
O=C(N/N=C/c1ccc[nH]1)c1ccccc1O | i | i | -9.01* | -17.4 | i | 81.3* | i
N#Cc1sc2nc(-c3cccs3)cc(-c3ccc(Cl)cc3)c2c1N | i | i | -14.2* | -11.1 | -6.97* | 131.7* | i
CC1CCCN(S(=O)(=O)c2ccc(NC(=O)C3CCN(C(=O)C(C)(C)C)CC3)cc2)C1 (stereo not drawn) | · | · | i | · | · | · | ·
Cc1ccc(C(=O)Oc2ccc3ccc(=O)oc3c2)cc1 | i | i | i | -4.2 | i | · | ·
